Experimental data pooled from the literature.
Protocols differ between the studies behind these lines.
Matrix: plasma

CO[C@@H]1[C@H](OC(=O)N2CC(CCN3CCOCC3)C2)CC[C@]2(CO2)[C@H]1[C@@]1(C)O[C@@H]1CC=C(C)C — half-life (human; subcutaneous, 3.6 mg, single dose, healthy volunteers): 0.47 h
COCCOc1cnc2ccn([C@H](C)c3nnc4c(F)cc(-c5cnn(C)c5)cn34)c(=O)c2c1 — half-life (human; oral, 100 mg, multiple doses, once daily, patients): 9.1 h
Cn1cc(-c2ccc(S(=O)(=O)[C@@H]3C[C@@H](C(=O)NC4(C#N)CC4)N(C(=O)C4(C(F)(F)F)CC4)C3)c(C(F)(F)F)c2)cn1 — half-life (human; oral, 3 mg, single dose, fasted, healthy volunteers): 5.69 h
CC(C)(Sc1ccncc1-c1ccc(C#N)c2ccccc12)C(=O)O — half-life (male human; oral, 40 mg, single dose, fasted, healthy volunteers): 9.51 h
CO[C@H]1CC[C@H](N2C(=O)CNc3ncc(-c4ccc(C(C)(C)O)nc4)nc32)CC1 — half-life (human; oral, 45 mg, patients): 4.86 h
c1cnc2ccc(Nc3nc(NC4CC4)c4nc[nH]c4n3)cc2c1 — half-life (human; oral, 50 mg/m², patients): 2 h
COc1cc(C(=O)NC2CCN(C)CC2)c(F)cc1Nc1ncc(C(F)(F)F)c(Oc2cccc3c2C(=O)N(C)C3)n1 — half-life (human; oral, 100 mg, multiple doses, once daily, patients): 18.9 h
COc1ccc([C@@H]2CN(C(=O)[C@@H](O)CO)C[C@@]2(C)[C@@H](C)O)cc1OC1CN(c2ccc(C)cn2)C1 — half-life (human; oral, 40 mg, single dose, healthy volunteers): 12.1 h
C[C@@H](Nc1cc(F)cc(F)c1)c1cc(C(=O)N(C)C)cc2c(=O)cc(N3CCOCC3)oc12 — half-life (human; oral, 240 mg, single dose, patients): 6.23 h
CC(C)n1cc(C#N)c2cc(-n3cc(C(=O)O)cn3)ccc21 — half-life (human; oral, 10 mg, single dose, fasted, healthy volunteers): 5.1 h
CC(C)(O)c1ccccc1-c1ccc2[nH]c(/C=C/c3ccc(C(F)(F)F)cc3)nc2c1 — half-life (male human; oral, 120 mg, single dose, fasted, healthy volunteers): 63 h
